Only some compounds are listed: those with a hit (about 3.2% of all), similar ones and a draw of the others.
LEDGF integ inh = blocks HIV-1 LEDGF/p75-dependent DNA integration. inhibition, % at 3.7 µM. AID 743269. actives 0.64% (n = 370,000). TR-FRET IN-LEDGF/p75 DNA integration, Eu/Cy5;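 active = inhibition above the screen-wide mean plus 3 SD, cut at about 13% in these data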;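 note: signal is the Cy5 over europium emission ratio at 671 and 618 nm; 0% = plate median of compound wells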
ABHD4 inh = ABHD4 (mouse) inhibition, primary FP screen | actives 0.54% (n = 370,000) | Q8VD66 | AID 720543 | purified mABHD4, FP-Rh probe fluorescence polarization | inhibition, % at 8.92 µM;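 active = inhibition exceeding the mean over every tested compound plus 3 SD, cut at about 30% in these data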;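 note: 0% = plate median of compound wells and 100% = S159A mutant with DMSO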
Target sequence (Q8VD66 whole entry, looked up): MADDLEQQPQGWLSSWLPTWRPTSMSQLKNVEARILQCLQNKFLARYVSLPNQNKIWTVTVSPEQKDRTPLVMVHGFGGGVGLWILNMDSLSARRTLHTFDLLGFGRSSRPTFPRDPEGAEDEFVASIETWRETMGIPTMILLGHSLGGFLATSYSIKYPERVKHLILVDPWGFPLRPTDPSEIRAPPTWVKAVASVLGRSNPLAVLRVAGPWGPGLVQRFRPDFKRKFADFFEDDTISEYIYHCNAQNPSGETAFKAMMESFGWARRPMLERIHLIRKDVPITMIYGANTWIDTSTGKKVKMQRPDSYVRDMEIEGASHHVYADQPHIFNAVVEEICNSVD
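System: mouse ABHD4 enzyme, wild type / Medium: HEPES pH 7.0, NaCl, Pluronic buffer / Reagent: FP-Rh activity-based fluorescent probe / Control set: S159A mutant high control, sample median low control / Detection: fluorescence polarization with parallel and perpendicular emission, 525/598 nm / Schedule: 45 min + 60 min at 25 °C / Compound dosing: 8.92 µM, single dose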
HTRA1 inhibitor = HTRA1 (human) protease inhibition; recombinant HTRA1, FP-rhodamine activity-based probe, fluorescence polarization; inhibition, % at 5.96 µM; actives 0.5% (n = 340,000); in the data active = inhibition above about 36%;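 note: 0% = enzyme with DMSO and 100% = wells lacking enzyme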
rCAG RNA binder = molecules binding r(CAG) RNA repeats; r(CAG) RNA repeat, TO-PRO-1 dye displacement fluorescence; AID 651821; inhibition, % at 3 µM; actives 1.3% (n = 370,000);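 active = inhibition above the plate cutoff, the mean of all test compounds on that plate plus 3 SD, cut at about 35% in these data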;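 note: 0% = DMSO alone and 100% = 100 µM mitoxantrone as full dye displacement; higher means more dye released from RNA so lower well fluorescence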
PRMT1 FP inh = blocks human protein arginine methyltransferase 1; inhibition, % at 2.79 µM; actives 1.3% (n = 370,000); recombinant PRMT1, activity-based probe fluorescence polarization;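 active = inhibition above about 21% made by adding two undisclosed values, limit read from the data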
DAGLB inhibitor = blocks human DAGLB lipase activity | Q8NCG7 | HEK293T DAGLB membrane lysate, EnzChek fluorogenic substrate | inhibition, % at 5.17 µM | actives 0.059% (n = 340,000) | AID 504411; in the data active = inhibition above about 34%;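 note: 0% = enzyme with vehicle and 100% = wells lacking enzyme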
HTRA1 conf = confirmation of human HTRA1 inhibitors; actives 66% (n = 1,600); recombinant HTRA1, FP-rhodamine activity-based probe, fluorescence polarization; shares compounds with HTRA1 inhibitor; inhibition, % at 5.96 µM;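 active = mean inhibition over three repeats above a set limit taken from the earlier primary screen, cut at about 37% in these data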;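 note: 0% = HTRA1 with DMSO and 100% = wells lacking HTRA1; inhibitors block probe binding so polarization drops and inhibition rises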
rCAG bind conf = r(CAG) RNA repeat binding, confirmation | shares compounds with rCAG RNA binder | TO-PRO-1 dye displacement fluorescence | actives 70% (n = 4,300) | inhibition, % at 3 µM | AID 652065;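 active = inhibition above a per-plate cutoff, the mean inhibition of sample wells plus 3 SD, cut at about 35% in these data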;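 note: loss of TO-PRO-1 fluorescence as compound displaces dye from 1x1 AA loop RNA; 0% = DMSO only wells and 100% = 100 µM mitoxantrone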
DNA CAG counter = DNA CAG dye complex inhibition counter-screen. d(CAG) DNA oligo TO-PRO-1 dye displacement, fluorescence. inhibition, % at 3 µM. actives 94% (n = 4,300). shares compounds with rCAG RNA binder;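 active = inhibition above its plate's cutoff, the mean test-well inhibition plus 3 SD, cut at about 4.8% in these data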;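 note: 0% = DNA dye mix with DMSO and 100% = 100 µM mitoxantrone; hits displace the dye from DNA and so lower well fluorescence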
PRMT1 confirm = confirmation of human PRMT1 inhibitors; shares compounds with PRMT1 FP inh; recombinant His-PRMT1, activity-based probe fluorescence polarization; inhibition, % at 2.79 µM; actives 42% (n = 3,300); AID 687036;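 active = mean inhibition across replicates above the hit cutoff derived for the earlier primary screen, cut at about 22% in these data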
mABHD4 conf = confirmation of mouse ABHD4 inhibitors. shares compounds with ABHD4 inh. purified mABHD4, FP-Rh probe fluorescence polarization. inhibition, % at 8.92 µM. actives 55% (n = 1,800);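 active = mean inhibition across replicates above the hit cutoff set in the primary screen, cut at about 30% in these data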;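 note: 0% = wild-type ABHD4 with DMSO and 100% = catalytically dead S159A mutant with DMSO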
The depositor's hits bear a star; . = no result shown.

SMILES	LEDGF integ inh	ABHD4 inh	HTRA1 inhibitor	rCAG RNA binder	PRMT1 FP inh	DAGLB inhibitor	HTRA1 conf	mABHD4 conf	others
CCCS(=O)(=O)N1CCCC(C(=O)NCCN(Cc2ccccc2)C(C)C)C1 (stereo unspecified)	-1	-4	1	-4	-4	-1	.	.
O=[N+]([O-])c1ccccc1C1Nc2cccc3cccc(c23)N1	0	53*	51*	19	29*	11	20	55*
Cn1c(SCC(=O)N2CCCc3ccccc32)nnc1-c1c[nH]c2ccccc12	0	-1	0	-3	1	0	.	.
N#CC1=C2N=C(N)c3c(sc4c3CCCCC4)N2C2=C(C(=O)CCC2)C1c1ccccc1 (stereo unspecified)	4	32*	40*	16	16	10	9	-26
O=S(c1ccccc1O)S(=O)c1ccccc1O (stereo unspecified)	4	37*	40*	72*	88*	11	34	34*	PRMT1 confirm=95*
COc1ccc(C)cc1N=Nc1ccc(O)c2ncccc12	-1	36*	86*	9	3	28	64*	39*
COc1cccc(-n2c(SCc3c(C)noc3C)nnc2-c2cccc(S(=O)(=O)N(C)C)c2)c1	-3	5	1	-6	-1	-3	.	.
Cc1cc2cc(CNS(=O)(=O)c3ccccc3)ccc2n1C	6	37*	51*	16	0	14	25	4
CCn1c(CC(=O)Nc2ccccc2)nnc1SCc1nc2ccccc2c(=O)[nH]1	3	1	0	-2	-1	0	.	.
COc1cc(-c2ccc(Nc3ccccc3C(=O)O)c(OC)c2)ccc1Nc1ccccc1C(=O)O	9	54*	42*	93*	8	3	56*	80*	rCAG bind conf=86*;DNA CAG counter=59*
O=C(OCc1ccccc1)N1CCC2CC1c1cc(N3CCN(S(=O)(=O)c4cccc(C(F)(F)F)c4)CC3)ccc12 (stereo unspecified)	-7	-12	-2	7	4	-16	.	.
O=C1CCCC2=C1C(c1ccc(O)c(O)c1)Nc1ccc3ccccc3c12 (stereo unspecified)	1	32*	64*	11	17	4	72*	26
Cc1cc(C(=O)N2CCC2(C)C(=O)Nc2cccc3ccccc23)nn1C (stereo unspecified)	-3	3	.	0	-1	.	.	.
Cc1ccc2sc(NNC(=O)c3cc(=O)c4ccccc4o3)nc2c1C	1	41*	70*	75*	10	23	132*	59*	rCAG bind conf=86*;DNA CAG counter=45*
O=[N+]([O-])c1ccc(S(=O)(=O)Nc2ccc(-c3ccc(N4CCOCC4)nn3)cc2)cc1	1	-2	1	13	-8	6	.	.
CN(Cc1cc(Cl)cc(Cl)c1O)Cc1c(O)ccc2ccccc12	-1	30*	52*	8	1	5	62*	18
O=C(N/N=C/c1ccc(O)cc1)c1csc2ccccc12	-3	-7	-14	5	-2	8	.	.
O=C(N/N=C/c1c(O)ccc2ccccc12)c1ccc(Br)o1	1	38*	48*	9	1	1	42*	10
CCCS(=O)(=O)c1c(S(=O)(=O)CCC)c2c(N)cccn2c1C(=O)c1ccc(F)cc1	2	3	3	45*	26*	3	.	.	rCAG bind conf=21;DNA CAG counter=10*;PRMT1 confirm=7
CCOc1ccccc1N1C(=O)CC(Nc2ccc(N3CCOCC3)cc2)C1=O (stereo unspecified)	11	46*	44*	13	5	7	14	9
O=C(NN=C1CCN(Cc2ccccc2)CC1)c1cc2ccccc2cc1O	2	46*	36	52*	-1	12	.	43*	rCAG bind conf=57*;DNA CAG counter=30*
COc1cccc(/C=C2\SC(=S)N(CCCC(=O)Nc3cccc(C(=O)O)c3)C2=O)c1	.	.	-16	.	.	8	.	.
Oc1ccc(C2C[C@H]3CC[C@@H]2C3)cc1O (stereo partly specified)	-7	30*	51*	9	14	1	76*	18
CC[C@@H]1C=C(C(=O)O)[C@H](c2ccc(F)cc2)N1S(=O)(=O)c1ccc(C)cc1	1	-4	5	3	0	-1	.	.
O=C(COC(=O)c1cc(-c2ccco2)nc2ccccc12)NCc1ccc2c(c1)OCO2	-1	1	-27	38*	35*	3	.	.	rCAG bind conf=15;DNA CAG counter=8.0*;PRMT1 confirm=19
SMILES	LEDGF integ inh	ABHD4 inh	HTRA1 inhibitor	rCAG RNA binder	PRMT1 FP inh	DAGLB inhibitor	HTRA1 conf	mABHD4 conf	others
COc1ccccc1NS(=O)(=O)c1cc(NC(=O)c2ccccc2F)ccc1N1CCOCC1	-3	-26	-30	10	8	-1	.	.
COc1cccc(CNC(=O)CCCC(=O)NC(C)CCc2ccccc2)c1 (stereo unspecified)	-1	-1	-8	19	0	-2	.	.
O=C(N/N=C\c1c(O)ccc2ccccc12)c1cncc(Br)c1	-9	34*	53*	-2	-4	-9	50*	25
CCc1ccc(S(=O)(=O)/N=C2/C=C(Sc3ncn[nH]3)C(=O)c3ccccc32)cc1	.	.	26	.	.	-3	.	.
O=C(CCC1CCCCC1)NC1=NCCS1	-5	4	-1	1	4	1	.	.
O=C(C1CCN(Cc2ccccc2)CC1)N1CCCC1	-1	9	-1	-2	2	-4	.	.
CCCCCC(=O)Nc1nc(C)c(-c2csc(Nc3cc(OC)ccc3OC)n2)s1	-1	44*	42*	34	2	-1	21	56*
CCCCn1c(SCC(=O)c2ccc(O)c(O)c2)nc2ccsc2c1=O	.	.	59*	.	.	21	61*	.
Cn1c(NCCc2ccccc2)cc(=O)n(C)c1=O	1	0	0	0	1	-1	.	.
Cc1cc2ccccc2n1CCNC(=O)c1ccc(Br)o1	-2	15	57*	13	27*	7	20	.	PRMT1 confirm=1
CCCC(c1nnnn1C(C)(C)C)N1CCN(c2ccccc2)CC1 (stereo unspecified)	4	-2	-1	-9	-3	-4	.	.
Cc1ccc(C2N3CC4([N+](=O)[O-])CN2CC([N+](=O)[O-])(C3)C4(C)C)cc1 (stereo unspecified)	-6	-3	13	-4	3	2	.	.
Oc1ccccc1N=Cc1c(O)ccc2oc3c(c12)CCCC3	6	30*	43*	6	15	1	68*	-5
CCOC(=O)[C@]12CCC=C1N(Cc1ccco1)C(=O)[C@H](CC(=O)NCc1cccs1)C2	0	7	.	15	6	.	.	.

High-throughput results from PubChem.
